Measured values gathered from unrelated publications.
Each line is one published result; the experiments were not run side by side.

For `C[C@]1(C(=O)O)CSC(c2ccc(OCCCC(=O)O)cc2O)=N1`, the logD was -2.21 (shake flask; aqueous buffer; pH 7.4).
`Cc1c(C(=O)NN2CCCCC2)nc(-c2ccc(Cl)cc2Cl)n1-c1ccc(OS(=O)(=O)CCC(F)(F)F)cc1` has a logD of 4.9 (shake flask; aqueous buffer; pH 7.4).
The logD of `O=C(NCCN1CCCC1)c1cc(-c2ccc(CN3CCOCC3)cc2)nc2ccc(F)cc12` is reported as 2.5 (shake flask; aqueous buffer; pH 7.4).
With `Cc1c(C(=O)N[C@@H]2CCCC[C@@H]2O)nc(-c2ccc(Cl)cc2Cl)n1-c1ccc(OS(=O)(=O)CCC(F)(F)F)cc1` (single isomer, unassigned) the logD was greater than 4.3 (shake flask; aqueous buffer; pH 7.4).
With `CC(C)Cc1ccc(C(C)C(=O)O)cc1` (stereo not drawn) the logD was 0.94 (shake flask; aqueous buffer; pH 7.5).
`CCC1=C(C)C2=NC1=Cc1c(C)c(CC)c3[n]1[Fe][n]1c(c(C)c(CCC(=O)O)c1=CC1=NC(=C3)C(C)=C1CCC(=O)O)=C2` gave a logD of 0.552 (shake flask; aqueous buffer; pH 9).
`CNC(=O)[C@H](Cc1c[nH]cn1)NC(=O)CN(CCCc1ccccc1)CC(=O)OC` has a logD of 1.07 (shake flask; PBS; 2 h; pH 7.4).
The logD of `CC(C)CN(C[C@@H](O)[C@H](Cc1ccccc1)NC(=O)O[C@H]1CO[C@H]2OCC[C@H]21)S(=O)(=O)c1ccc(N)cc1` is reported as 2.84 (shake flask; PBS; pH 7.4).
`O=C(C1CCN(c2nnnn2-c2ccccc2)CC1)N1CCCc2c(Cl)cccc21` gave a logD of 3.6 (shake flask; PBS; pH 7.4).
The logD of `O=C(O)CN(CCCc1ccccc1)CC(=O)N[C@H](CO)Cc1c[nH]cn1` is reported as -1.3 (shake flask; PBS; 2 h; pH 7.4).
For `CN1CCN(c2ccc3nc(-c4ccc5nc(-c6ccc(OCCCCNC(=S)Nc7ccc(CC(CN(CCN(CC(=O)O)CC(=O)O)CC(=O)O)N(CC(=O)O)CC(=O)O)cc7)cc6)[nH]c5c4)[nH]c3c2)CC1` (stereo not drawn), the logD was -1.4 (shake flask; PBS; pH 7.4).
For `COc1ccn2c(Nc3ccccc3F)c(-c3ccncn3)nc2c1`, the logD was 2.5 (pH 7.4).
`COC(=O)[C@H](Cc1c[nH]cn1)NC(=O)CN(CC(=O)O)Cc1ccccc1` has a logD of -2.05 (shake flask; PBS; 2 h; pH 7.4).
With `CN1CCN(c2ccc3nc(-c4ccc5nc(-c6ccc(OCCCCNC(=O)[C@H](N)CS)cc6)[nH]c5c4)[nH]c3c2)CC1` the logD was 2 (shake flask; PBS; pH 7.4).
The logD of `Cc1noc([C@H](Cc2c[nH]cn2)NC(=O)CN(CCCc2ccccc2)CC(=O)O)n1` is reported as -0.84 (shake flask; PBS; 2 h; pH 7.4).
For `CCCS(=O)(=O)Oc1ccc(-n2c(-c3ccc(Cl)cc3Cl)nc(C(=O)NN3CCCCC3)c2C)cc1`, the logD was 4.6 (shake flask; aqueous buffer; pH 7.4).
For `COCCCCCCOc1ccc(C2=N[C@@](C)(C(=O)O)CS2)c(O)c1`, the logD was 0.95 (shake flask; aqueous buffer; pH 7.4).
`Cc1c(C(=O)NN2CCCCC2)nc(-c2ccc(Cl)cc2Cl)n1-c1ccc(OCCC(F)(F)F)cc1` gave a logD of 5.4 (shake flask; aqueous buffer; pH 7.4).
With `C[C@]1(C(=O)O)CSC(c2ccc(OCC(=O)O)cc2O)=N1` the logD was -1.98 (shake flask; aqueous buffer; pH 7.4).
With `CCCCS(=O)(=O)Oc1ccc(-n2c(-c3ccc(Cl)cc3Cl)nc(C(=O)NN3CCCCC3)c2C)cc1` the logD was 5.1 (shake flask; aqueous buffer; pH 7.4).
`O=C(O)C1=Cc2cc3ccc(cc4nc(cc5c(-c6ccccc6)c(C(=O)O)c(c(C(=O)O)c1n2)n5C(=O)O)C=C4)[nH]3` has a logD of 0.0277 (shake flask; aqueous buffer; pH 9).
For `Cc1c(C(=O)Nc2ccc(F)nc2)nc(-c2ccc(Cl)cc2Cl)n1-c1ccc(OS(=O)(=O)CCC(F)(F)F)cc1`, the logD was greater than 4.3 (shake flask; aqueous buffer; pH 7.4).
With `COC(=O)CN(CC(=O)N[C@@H](Cc1c[nH]cn1)C(=O)OC)Cc1ccccc1` the logD was 0.82 (shake flask; PBS; 2 h; pH 7.4).
The logD of `Cc1c(C(=O)NN2CCCCC2)nc(-c2ccc(Cl)cc2Cl)n1-c1ccc(OS(=O)(=O)CCCC(F)(F)F)cc1` is reported as 5.3 (shake flask; aqueous buffer; pH 7.4).
For `CCCCc1nc2c(N)nc3ccccc3c2n1Cc1ccc(N)cc1`, the logD was 2.6 (shake flask; PBS; pH 7.4).
The logD of `Cc1c(C(=O)N[C@@H]2CCCC[C@@H]2N(C)C)nc(-c2ccc(Cl)cc2Cl)n1-c1ccc(OS(=O)(=O)CCC(F)(F)F)cc1` (relative stereo) is reported as 3.8 (shake flask; aqueous buffer; pH 7.4).
With `COc1ccc2cc(CCC[18F])ccc2c1` the logD was 2.46 (shake flask; aqueous buffer; pH 7.4).
